Assay results as given in the RNAGym collection of RNA variant scans (doi:10.1126/science.aae0568).
This sample holds only a part of the variants without activity.

B1: tRNA (parent)
chain: GUUCCGUUGGCGUAAUGGUAACGCGUCUCCCUCCUAAGGAGAAGACUGCGGGUUCGAGUCCCGUACGGAACG

Variants of: B1
Assay: yeast fitness relative to wild type (ratio to wild type); higher = fitter; tRNA-Arg(CCU), competitive growth, 37 C, YPD
Procedure, shortened: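 A pool of Saccharomyces cerevisiae strains, each with a tRNA-Arg(CCU) gene variant at the native genomic locus, was competed in YPD at 37°C for 24 hours across six parallel replicates. The variants had been chemically synthesised at a 3% per-site mutation rate over 69 sites, and gene amplicons before and after competition were read by 100-nucleotide paired-end sequencing. Darwinian fitness relative to wild type rested on changes in genotype frequencies. Genotypes required ≥ 100 starting reads, and estimates < 0.5 were set to 0.5.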

**Q.** With GUUCCGUUGGCGUAAUGGUAACGCGUCUCCCUCCUAAGGAGAAGACUCCGGGUUCGAGUCGCGUUCGGAACG [G48C C61G A65U] as the variant, how does the yeast fitness read?
**A.** The yeast fitness was ≤ 0.5.

**Q.** With GUUCCGUUGGCGUAAUGGUAACGCGUCUCCCUCCUAAGGAGAAGACUCCGGGUUAGAGUCUCGUACGGAACG [G48C C55A C61U] as the variant, how does the yeast fitness read?
**A.** The yeast fitness was ≤ 0.5.

**Q.** For GUUCCGUUGGCGUAAUGGUAACGCGUCUCCCUCCUAAGGAGAAGACUAUGGGUUCGAGUCCCGUGCGGAACG [G48A C49U A65G], which yeast fitness is on record?
**A.** The yeast fitness was 0.743.

**Q.** For GUUCCGUUGGCGUAAUGGUAACGCGUCUCCCUCCUAAGGAGAAGACUCCGGGUUCGAGUCCCGUCGGGAACG [G48C A65C C66G], which yeast fitness is on record?
**A.** Its yeast fitness is 0.557.

**Q.** Which yeast fitness does the source give for GUUCCGUUGGCGUAAUGGUAACGCGUCUCCCUCCUAAGGAGAAGACUACGGGUUCGAGUGCCGUACGGAACG [G48A C60G] here?
**A.** Its yeast fitness is 0.583.

**Q.** Which yeast fitness does the source give for GUUCCGUUGGCGUAAUGGUAACGCGUCUCCCUCCUAAGGAGAAGACUCCGGGUUCGAGUCCCGUCCGGAACG [G48C A65C] here?
**A.** Its yeast fitness is 0.989.

**Q.** With GUUCCGUUGGCGUAAUGGUAACGCGUCUCCCUCCUAAGGAGAAGACUACAGGUUCGAGUCCCGUACGGAACG [G48A G50A] as the variant, how does the yeast fitness read?
**A.** Its yeast fitness is 0.973.

**Q.** Which yeast fitness does the source give for GUUCCGUUGGCGUAAUGGUAACGCGUCUCCCUCCUAAGGAGAAGACUACGGGUUCGAGUCCCGUACGCAACG [G48A G68C] here?
**A.** Its yeast fitness is 0.985.

**Q.** Which yeast fitness does the source give for GUUCCGUUGGCGUAAUGGUAACGCGUCUCCCUCCUAAGGAGAAGACUACGGGUUCGACUCACGUACGGAACG [G48A G58C C61A] here?
**A.** The yeast fitness was 0.601.

**Q.** Which yeast fitness does the source give for GUUCCGUUGGCGUAAUGGUAACGCGUCUCCCUCCUAAGGAGAAGACUACGAGUUCGAGUCCCGUACGGAACG [G48A G51A] here?
**A.** Its yeast fitness is 1.04.

**Q.** With GUUCCGUUGGCGUAAUGGUAACGCGUCUCCCUCCUAAGGAGAAGACUACGGGUUCGAGUCCCGUACGGACCG [G48A A70C] as the variant, how does the yeast fitness read?
**A.** The yeast fitness was 0.956.

**Q.** For GUUCCGUUGGCGUAAUGGUAACGCGUCUCCCUCCUAAGGAGAAGACUACGGGUUCGAGUCCCGUACGGAUCG [G48A A70U], which yeast fitness is on record?
**A.** The yeast fitness was 1.04.

**Q.** With GUUCCGUUGGCGUAAUGGUAACGCGUCUCCCUCCUAAGGAGAAGACUCCGGGUUCGAGUCCCGUACCGAUCG [G48C G67C A70U] as the variant, how does the yeast fitness read?
**A.** Its yeast fitness is 0.53.

**Q.** For GUUCCGUUGGCGUAAUGGUAACGCGUCUCCCUCCUAAGGAGAAGACUCCAGGUUCGAGUCCCGUACAGAACG [G48C G50A G67A], which yeast fitness is on record?
**A.** Its yeast fitness is ≤ 0.5.

**Q.** For GUUCCGUUGGCGUAAUGGUAACGCGUCUCCCUCCUAAGGAGAAGACUACGGGUGCGAGUCCCGUACGGAUCG [G48A U54G A70U], which yeast fitness is on record?
**A.** The yeast fitness was ≤ 0.5.

**Q.** With GUUCCGUUGGCGUAAUGGUAACGCGUCUCCCUCCUAAGGAGAAGACUCCGCGUUCGAGUCCCGUACGGUACG [G48C G51C A69U] as the variant, how does the yeast fitness read?
**A.** The yeast fitness was ≤ 0.5.

**Q.** For GUUCCGUUGGCGUAAUGGUAACGCGUCUCCCUCCUAAGGAGAAGACGGCGGGUCCGAGUCCCGUACGGAACG [U47G U54C], which yeast fitness is on record?
**A.** Its yeast fitness is 0.504.

**Q.** Which yeast fitness does the source give for GUUCCGUUGGCGUAAUGGUAACGCGUCUCCCUCCUAAGGAGAAGACUACAGGUACGAGUCCCGUACGGAACG [G48A G50A U54A] here?
**A.** The yeast fitness was 0.597.

**Q.** For GUUCCGUUGGCGUAAUGGUAACGCGUCUCCCUCCUAAGGAGAAGACUACGGGUUUGAGUCCCAUACGGAACG [G48A C55U G63A], which yeast fitness is on record?
**A.** Its yeast fitness is 0.706.

**Q.** For GUUCCGUUGGCGUAAUGGUAACGCGUCUCCCUCCUAAGGAGAAGACUACGGGUUCGUGUCCCGUACGGAACG [G48A A57U], which yeast fitness is on record?
**A.** Its yeast fitness is 0.649.

**Q.** Which yeast fitness does the source give for GUUCCGUUGGCGUAAUGGUAACGCGUCUCCCUCCUAAGGAGAAGACUCCGGGUUCAAGUCCCGUACGGAUCG [G48C G56A A70U] here?
**A.** Its yeast fitness is 0.918.

**Q.** With GUUCCGUUGGCGUAAUGGUAACGCGUCUCCCUCCUAAGGAGAAGACUACGGGUUCAAGUCCCGUGCGGAACG [G48A G56A A65G] as the variant, how does the yeast fitness read?
**A.** Its yeast fitness is 0.718.

**Q.** For GUUCCGUUGGCGUAAUGGUAACGCGUCUCCCUCCUAAGGAGAAGACUACGGCUCCGAGUCCCGUACGGAACG [G48A G52C U54C], which yeast fitness is on record?
**A.** Its yeast fitness is 0.542.

**Q.** For GUUCCGUUGGCGUAAUGGUAACGCGUCUCCCUCCUAAGGAGAAGACUCCGGGUUCGGGUCCCAUACGGAACG [G48C A57G G63A], which yeast fitness is on record?
**A.** Its yeast fitness is ≤ 0.5.

**Q.** Which yeast fitness does the source give for GUUCCGUUGGCGUAAUGGUAACGCGUCUCCCUCCUAAGGAGAAGACUACGGGUUCGAGUCCCAUACGGAUCG [G48A G63A A70U] here?
**A.** The yeast fitness was 0.811.

**Q.** For GUUCCGUUGGCGUAAUGGUAACGCGUCUCCCUCCUAAGGAGAAGACGGCGGGUUCGAGUCCCGCACGGAACG [U47G U64C], which yeast fitness is on record?
**A.** The yeast fitness was 0.622.

**Q.** Which yeast fitness does the source give for GUUCCGUUGGCGUAAUGGUAACGCGUCUCCCUCCUAAGGAGAAGACUCCGGGUUCGAGUACCGUACGGAACG [G48C C60A] here?
**A.** The yeast fitness was 0.644.

**Q.** Which yeast fitness does the source give for GUUCCGUUGGCGUAAUGGUAACGCGUCUCCCUCCUAAGGAGAAGACUCCGGCUUCGCAUCCCGUACGGAACG [G48C G52C A57C G58A] here?
**A.** The yeast fitness was ≤ 0.5.

**Q.** For GUUCCGUUGGCGUAAUGGUAACGCGUCUCCCUCCUAAGGAGAAGACUCCGGGUUCGAGUCCUGUACGCAACG [G48C C62U G68C], which yeast fitness is on record?
**A.** Its yeast fitness is 0.557.

**Q.** For GUUCCGUUGGCGUAAUGGUAACGCGUCUCCCUCCUAAGGAGAAGACUACGGGUUCGAGUCGCGUACGGAACG [G48A C61G], which yeast fitness is on record?
**A.** Its yeast fitness is 0.559.

**Q.** Which yeast fitness does the source give for GUUCCGUUGGCGUAAUGGUAACGCGUCUCCCUCCUAAGGAGAAGACUACGGGUUCCAGUCCCGUACGGAACG [G48A G56C] here?
**A.** The yeast fitness was 0.618.

**Q.** Which yeast fitness does the source give for GUUCCGUUGGCGUAAUGGUAACGCGUCUCCCUCCUAAGGAGAAGACUCCGGGUUCGAGUCCGGUUCGGAACG [G48C C62G A65U] here?
**A.** The yeast fitness was ≤ 0.5.

**Q.** Which yeast fitness does the source give for GUUCCGUUGGCGUAAUGGUAACGCGUCUCCCUCCUAAGGAGAAGACGGCGGAUUCGAGUCCCGUACGGAACG [U47G G52A] here?
**A.** The yeast fitness was ≤ 0.5.

**Q.** Which yeast fitness does the source give for GUUCCGUUGGCGUAAUGGUAACGCGUCUCCCUCCUAAGGAGAAGACUCCGGGUUCGAGUCCCGUGCCGAACG [G48C A65G G67C] here?
**A.** Its yeast fitness is ≤ 0.5.

**Q.** For GUUCCGUUGGCGUAAUGGUAACGCGUCUCCCUCCUAAGGAGAAGACUACGGGUUCGAGUCCCAUACGGAACG [G48A G63A], which yeast fitness is on record?
**A.** The yeast fitness was 0.887.

**Q.** With GUUCCGUUGGCGUAAUGGUAACGCGUCUCCCUCCUAAGGAGAAGACGGCGGGUUCGAGUCCUGUUCGGAACG [U47G C62U A65U] as the variant, how does the yeast fitness read?
**A.** The yeast fitness was 0.64.

**Q.** With GUUCCGUUGGCGUAAUGGUAACGCGUCUCCCUCCUAAGGAGAAGACGGCGGGUUCGAGUCCUGUCCGGAACG [U47G C62U A65C] as the variant, how does the yeast fitness read?
**A.** Its yeast fitness is ≤ 0.5.
